Data on 38 variants can be found in the RNAGym collection of RNA variant scans (doi:10.1038/nmeth.2970).

The chains are these.
B1: NELF-E aptamer (parent)
chain: CCCAACGACUGCCGAGCGAGAUUACGCUUGAGCGCCCCACUGAGGAUGCCCACGGGCGAUUGGGGCACGG

In this data set the parent is B1. In words: HiTS-RAP. To be noted: with NELF-E (Drosophila). The procedure, abridged: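 Aptamer DNA templates carrying a T7 promoter and ter site were sequenced on an Illumina GAIIx flowcell, then transcribed in situ by T7 RNA polymerase and halted by GST-Tus (30 minutes, 37°C). Clusters were imaged after 30-minute room-temperature equilibration with NELF-E-mOrange at 0.064 to 1000 nM in HEPES binding buffer, and only the first binding curve was used. Intensities were normalised to sequencing intensity and averaged per sequence. Kd came from weighted Hill fits, keeping fits with variance below 1,000,000.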
As to CCCAACGACUGCCGUGGGAGAUUACGCUUGAGCGCCCCACUGAGGAUGCCCACGGGCGAUUGGGGCACGG [A15U C17G], the Kd turned out to be 7.12 nM.

For the variant CCCAACGACUGCCUAGCGAGAUUAGGCUUGAGCGCCCCACUGAGGAUGCCCACGGGCGAUUGGGGCACGG [G14U C25G], the equilibrium dissociation constant (Kd) was 8.18 nM. Regarding CCCAACGACUGCCUAGCGAGAUUAUGCUUGAGCGCCCCACUGAGGAUGCCCACGGGCGAUUGGGGCACGG [G14U C25U], the Kd came to 7.71 nM. In the case of CCCAACGACUGCCUAGCGAGAUUACGCUUGAGCGCCCCACUGAGGAUGCCCACGGGCGAUUGAGGCACGG [G14U G63A] it was 11.9 nM; in that of CCCAACGACUGCCUAGCGAGAUUACGCUUGAGCGCCCCACUGAGGAUGCCCACGGGCGAUUGUGGCACGG [G14U G63U], 12.8 nM. In the case of CCCAACGACUGCCGUGCGAGAUUGCGCUUGAGCGCCCCACUGAGGAUGCCCACGGGCGAUUGGGGCACGG [A15U A24G] it was 6.86 nM. Consider CCCAACGACUGCCGUGCGAGAUUACGCUUGAGCGCCCCACUGAGGAUGCCCACGGGCGAUUGGGGCGCGG [A15U A67G], for which the dissociation constant (Kd) came to 4.18 nM. In the case of CCCAACGACUGCCUAGCGAGAUUACGCUUGAGCGCCCCACUGAGGAUGCCCACGAGCGAUUGGGGCACGG [G14U G55A] it was 7.48 nM. As for CCCAACGACUGCCUAGCGAGAUUACGCUUGAGCGCCCCACUGAGGAUGCCCACGUGCGAUUGGGGCACGG [G14U G55U], the figure is 9.69 nM. As for CCCAACGACUGCCUAGCGAGAUUACGCUUGAGCUCCCCACUGAGGAUGCCCACGGGCGAUUGGGGCACGG [G14U G34U], the figure is 5.16 nM; as for CCCAACGACUGCCUAGCGAGAUUACGCUUGAGCACCCCACUGAGGAUGCCCACGGGCGAUUGGGGCACGG [G14U G34A], 6.18 nM; as for CCCAACGACUGCCUAGCGAGAUUACGCUUGAGCGCCCCACUGAGGAUGCCCACGGGCGAUUGGAGCACGG [G14U G64A], 6.6 nM. As for CCCAACGACUGCCUAGCGAAAUUACGCUUGAGCGCCCCACUGAGGAUGCCCACGGGCGAUUGGGGCACGG [G14U G20A], the equilibrium dissociation constant (Kd) came to 6.93 nM. In the case of CCCAACGACUGCCUAGCGAUAUUACGCUUGAGCGCCCCACUGAGGAUGCCCACGGGCGAUUGGGGCACGG [G14U G20U] it was 6.93 nM. As for CCCAACGACUGCCGUGCGAGAUUACGCUGGAGCGCCCCACUGAGGAUGCCCACGGGCGAUUGGGGCACGG [A15U U29G], the figure is 6.83 nM; as for CCCAACGACUGCCGUGCGAGAUUACGCUAGAGCGCCCCACUGAGGAUGCCCACGGGCGAUUGGGGCACGG [A15U U29A], 5.96 nM; as for CCCAACGACUGCCGUUCGAGAUUACGCUUGAGCGCCCCACUGAGGAUGCCCACGGGCGAUUGGGGCACGG [A15U G16U], 8.03 nM. As for CCCAACGACUGCCUAGCGAGAUUACGCUUGAGCGCCCUACUGAGGAUGCCCACGGGCGAUUGGGGCACGG [G14U C38U], the figure is 9.69 nM; as for CCCAACGACUGCCGGGCGAGAUGACGCUUGAGCGCCCCACUGAGGAUGCCCACGGGCGAUUGGGGCACGG [A15G U23G], 5.24 nM. Consider CCCAACGACUGCCUAGCGAGAUUACGCGUGAGCGCCCCACUGAGGAUGCCCACGGGCGAUUGGGGCACGG [G14U U28G], for which the equilibrium dissociation constant (Kd) is 9.45 nM.

Turning to CCCAACGACUGCCUAGCGAGAGUACGCUUGAGCGCCCCACUGAGGAUGCCCACGGGCGAUUGGGGCACGG [G14U U22G], the Kd is 6.53 nM.

For CCCAACGACUGCCUAGCGAGACUACGCUUGAGCGCCCCACUGAGGAUGCCCACGGGCGAUUGGGGCACGG [G14U U22C], the Kd worked out at 5.6 nM.

Take CCCAACGACUGCCUAGGGAGAUUACGCUUGAGCGCCCCACUGAGGAUGCCCACGGGCGAUUGGGGCACGG [G14U C17G]: the Kd amounted to 6.27 nM. In the case of CCCAACGACUGCCUAGUGAGAUUACGCUUGAGCGCCCCACUGAGGAUGCCCACGGGCGAUUGGGGCACGG [G14U C17U] it was 6.1 nM; in that of CCCAACGACUGCCUAGCGAGAUGACGCUUGAGCGCCCCACUGAGGAUGCCCACGGGCGAUUGGGGCACGG [G14U U23G], 6.29 nM; in that of CCCAACGACUGCCGGGCGAGGUUACGCUUGAGCGCCCCACUGAGGAUGCCCACGGGCGAUUGGGGCACGG [A15G A21G], 5.12 nM.

As for CCCAACGACUGCCGCGCGAGAUUACGCUUGAGCGCCCCACUGAGGAUGCCCACGGGCGAUUGGGGCACGG [A15C], the Kd was 4 nM. As for CCCAACGACUGCCGGGCGAGAUUACGCUUGAGCGCCCCACUGAGGAUGCCCACGGGCGAUUGGGGCACGG [A15G], the figure is 4.77 nM; as for CCCAACGACUGCCGUGCGAGAUUACGCUUGAGCGCCCCACUGAGGAUGCCCACGGGCGAUUGGGGCACGG [A15U], 5.65 nM.

Regarding CCCAACGACUGCCGAACGAGAUUACGCUUGAGCGCCCCACUGAGGAUGCCCACGGGCGAUUGGGGCACGG [G16A], the Kd turned out to be 5.27 nM. Take CCCAACGACUGCCGGGCGAGAUUGCGCUUGAGCGCCCCACUGAGGAUGCCCACGGGCGAUUGGGGCACGG [A15G A24G]: the Kd is 6.12 nM. As for CCCAACGACUGCCGGGCGAGAGUACGCUUGAGCGCCCCACUGAGGAUGCCCACGGGCGAUUGGGGCACGG [A15G U22G], the figure is 5.78 nM; as for CCCAACGACUGCCUAGCGAGAUUACGCUUGAGCGCUCCACUGAGGAUGCCCACGGGCGAUUGGGGCACGG [G14U C36U], 8.6 nM. As for CCCAACGACUGCCUAGCGAGAUUACGCUUGAGCGCCCCACUGAGGAAGCCCACGGGCGAUUGGGGCACGG [G14U U47A], the figure is 9.21 nM. As for CCCAACGACUGCCGUGCGAGAUUACGCUUGAGCGCCCCACCGAGGAUGCCCACGGGCGAUUGGGGCACGG [A15U U41C], the figure is 82.7 nM; as for CCCAACGACUGCCGUGCGAGAUUACGCUUGAGCGCCCCACGGAGGAUGCCCACGGGCGAUUGGGGCACGG [A15U U41G], 6.49 nM. In the case of CCCAACGACUGCCGUGCGAGAUUACGCUUGAGCACCCCACUGAGGAUGCCCACGGGCGAUUGGGGCACGG [A15U G34A], the Kd was determined as 11.8 nM. Turning to CCCAACGACUGCCUAGCUAGAUUACGCUUGAGCGCCCCACUGAGGAUGCCCACGGGCGAUUGGGGCACGG [G14U G18U], the Kd is 7.17 nM.

The term Kd denotes the concentration at which binding is half-saturated.
